Measurements published in ChEMBL document CHEMBL1138624, “Design, synthesis, and quantitative structure-activity relationship of cytotoxic gamma-carboline derivatives” (Bioorg Med Chem, 2009).
pIC50: −log10 of the molar value.

What was measured:
Format in all cases: functional, cell-based
A549 = assay: Cytotoxicity against human A549 cells after 48 hrs by MTT assay; settings: A549, 48 h
How it was run: (§1)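 Cell lines sourced from Shanghai Institute of Pharmaceutical Industry; K562R is a multidrug-resistant subline. Cells exposed to compound for 48 h, then MTT in RPMI-1640 added with a further 4 h at 37 °C. Formazan dissolved in DMSO, absorbance read at 570 nm. Triplicate wells in three independent experiments. IC50 (50% inhibition of viability) from dose-effect analysis, reported as mean of three experiments.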

K562 [1] = assay: Cytotoxicity against human K562 cells after 48 hrs by MTT assay; settings: K562, 48 h; for pIC50: read-out: IC50; for IC50: read-out: pIC50 (converted); how it was run: as §1
K562 [2] = assay: Cytotoxicity against multidrug-resistant human K562 cells after 48 hrs by MTT assay; settings: K562, 48 h; how it was run: as §1
[3] = Cytotoxicity against human SGC cells after 48 hrs by MTT assay; how it was run: as §1
HCT-116 = assay: Cytotoxicity against human HCT116 cells after 48 hrs by MTT assay; settings: HCT-116, 48 h; how it was run: as §1
MCF7 = assay: Cytotoxicity against human MCF7 cells after 48 hrs by MTT assay; settings: MCF7, 48 h; how it was run: as §1

| Structure (SMILES) | pIC50 (A549) | pIC50 (K562 [1]) | IC50 (K562 [1]) | pIC50 (K562 [2]) | pIC50 [3] | pIC50 (HCT-116) | pIC50 (MCF7) |
| --- | --- | --- | --- | --- | --- | --- | --- |
| O=S(=O)(Nc1cccc2ncccc12)c1ccc2[nH]c3ccncc3c2c1 | 4.64 | 4.90 | 12.7 µM | 4.73 | 4.02 | 4.51 | 4.62 |
| CCn1c2ccncc2c2cc(NC(=O)c3cccnc3)ccc21 | 4.13 | 4.84 | 14.5 µM | 4.39 | 4.29 | 4.06 | 4.74 |
| Nc1ccc(OS(=O)(=O)c2ccc3[nH]c4ccncc4c3c2)cc1 | 4.99 | 4.73 | 18.5 µM | 5.23 | 5.67 | 4.68 | 4.78 |
| COc1ccccc1OS(=O)(=O)c1ccc2[nH]c3ccncc3c2c1 | 4.50 | 4.85 | 14.1 µM | 4.82 | 4.27 | 4.19 | 4.61 |
| CCn1c2ccncc2c2cc(NC(=O)c3ccccc3Cl)ccc21 | 4.43 | 5.07 | 8.57 µM | 4.64 | 4.68 | 5.58 | 5.19 |
| CCn1c2ccncc2c2cc(S(=O)(=O)Nc3ccc4c(ccn4C)c3)ccc21 | 4.13 | 4.92 | 12.2 µM | 4.77 | 4.14 | 4.63 | 5.30 |
| COc1cc(NS(=O)(=O)c2ccc3[nH]c4ccncc4c3c2)cc(OC)c1OC | 4.32 | 4.95 | 11.3 µM | 4.13 | < 4.00 | 4.77 | 4.72 |
| COc1ccc(OS(=O)(=O)c2ccc3[nH]c4ccncc4c3c2)cc1 | 4.65 | 5.18 | 6.61 µM | 5.24 | 4.67 | 4.62 | 4.80 |
| CCn1c2ccncc2c2cc(NC(=O)c3cc(OC)c(OC)c(OC)c3)ccc21 | 4.80 | 4.87 | 13.6 µM |  | 4.79 |  |  |
| CCn1c2ccncc2c2cc(NC(=O)c3ccccc3)ccc21 | < 4.00 | 4.58 | 26.2 µM | 4.97 | 4.58 | < 4.00 | 4.93 |
| O=S(=O)(Oc1ccc(Cl)cc1)c1ccc2[nH]c3ccncc3c2c1 | 4.33 | 4.69 | 20.5 µM | 4.86 | 4.40 | 4.49 | 4.58 |
| COc1cc(OS(=O)(=O)c2ccc3[nH]c4ccncc4c3c2)cc(OC)c1OC |  | 5.35 | 4.5 µM | 5.58 | 6.82 | 6.11 | 6.07 |
| O=S(=O)(Oc1ccccc1)c1ccc2[nH]c3ccncc3c2c1 | < 4.00 | 4.11 | 77.4 µM | 4.31 | < 4.00 | 4.34 | 4.41 |
| O=S(=O)(Oc1cccc(Cl)c1)c1ccc2[nH]c3ccncc3c2c1 | 4.36 | 4.88 | 13.2 µM | 5.07 | 5.24 | 4.37 | 4.32 |
| O=S(=O)(Oc1cccc2ccccc12)c1ccc2[nH]c3ccncc3c2c1 | 4.48 | 4.59 | 25.9 µM | 4.97 | 4.63 | 4.40 | 4.84 |
| CCn1c2ccncc2c2cc(NC(=O)c3ccc(S(C)(=O)=O)cc3)ccc21 | < 4.00 | 4.64 | 22.9 µM | 4.02 | 4.44 | < 4.00 | 4.64 |
| CCn1c2ccncc2c2cc(NC(=O)c3ccccc3O)ccc21 | < 4.00 | 4.89 | 12.7 µM | 4.64 | 4.72 | < 4.00 | 4.68 |
| CCN(c1cc(OC)c(OC)c(OC)c1)S(=O)(=O)c1ccc2c(c1)c1cnccc1n2CC | 4.47 | 5.99 | 1.02 µM | 5.52 | 4.86 | 4.99 | 5.68 |
| CCn1c2ccncc2c2cc(S(=O)(=O)Nc3ccncc3)ccc21 | < 4.00 | < 4.00 |  | < 4.00 | < 4.00 | < 4.00 | < 4.00 |
| CCn1c2ccncc2c2cc(S(=O)(=O)Nc3ccccc3)ccc21 | < 4.00 | 4.68 | 20.7 µM | < 4.00 | 5.10 | 4.86 | 6.06 |
| CCN(c1cc(OC)c(OC)c(OC)c1)S(=O)(=O)c1ccc2c(c1)c1c[n+](CC)ccc1n2CC | < 4.00 | < 4.00 |  | < 4.00 | < 4.00 | < 4.00 | < 4.00 |
| CCn1c2ccncc2c2cc(NC(=O)c3ccc(Br)cc3)ccc21 | < 4.00 | 4.88 | 13.2 µM | 4.81 | 4.15 | < 4.00 | 4.93 |
| CCn1c2ccncc2c2cc(NC(=O)c3ccc(OC)cc3)ccc21 | 4.14 | 4.95 | 11.3 µM | 5.29 | 4.67 | 4.29 | 5.31 |
| O=[N+]([O-])c1ccc(OS(=O)(=O)c2ccc3[nH]c4ccncc4c3c2)cc1 | 4.76 | 4.56 | 27.9 µM | 5.08 | 5.15 | 4.68 | 4.97 |
| CCn1c2ccncc2c2cc(S(=O)(=O)Nc3cc(OC)c(OC)c(OC)c3)ccc21 | < 4.00 | 5.22 | 6.1 µM | < 4.00 | < 4.00 | 4.49 | 5.24 |
